Measured values from ChEMBL document CHEMBL2417474, “Synthesis, antiproliferative and anti-inflammatory activities of some novel 6-aryl-2-(p-(methanesulfonyl)phenyl)-4,5-dihydropyridazi-3(2H)-ones” (Eur J Med Chem, 2013).

Legend:
Assay type in all cases: functional
SK-MEL-2 [1] = assay: Growth inhibition of human SK-MEL-2 cells after 48 hrs by sulforhodamine B assay; details: SK-MEL-2, 48 h
Method in brief: (§1)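 NCI 60-cell-line panel. Cells were grown in medium with 5% fetal calf serum and 2 mM L-glutamine, then preincubated 24 h in plates. Compounds were added from DMSO at five 10-fold concentrations from 100 to 0.01 µM and left on cells continuously for 48 h. Cell growth was read by sulforhodamine B protein stain. GI50 is the concentration that halves net protein increase relative to control cells.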

COLO 205 = assay: Growth inhibition of human COLO205 cells after 48 hrs by sulforhodamine B assay; details: COLO 205, 48 h; for CC50: read-out: LC50 (the source's name)
Method in brief: (§2)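 NCI 60-cell-line panel grown in RPMI-type medium with 5% fetal calf serum and 2 mM L-glutamine. Cells preincubated 24 h, then exposed continuously for 48 h to compound in DMSO at 10^-4 to 10^-8 M (five 10-fold levels). Growth read by SRB protein stain. GI50 is the concentration giving a 50% reduction in net protein increase relative to control cells.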

PC-3 [2] = assay: Growth inhibition of human PC3 cells after 48 hrs by sulforhodamine B assay; details: PC-3, 48 h; method in brief: as §1
HCT-116 [3] = assay: Growth inhibition of human HCT116 cells after 48 hrs by sulforhodamine B assay; details: HCT-116, 48 h; method in brief: as §2
Rattus norvegicus = assay: Antiinflammatory activity in Wistar rat assessed as inhibition of carrageenan-induced paw edema at 0.05 mmol/kg, po administered 30 mins prior challenge measured after 3 hrs
Method in brief: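 Wistar rats of either sex, 150–175 g, fasted 16 h, 6 per group. Dosed orally at 0.05 mmol/kg, suspended in 1% CMC in water (10 ml/kg). 30 min later, 0.1 ml of 1% carrageenan in saline injected subplantar into the left hind paw. Paw volume read by plethysmometer at 0, 3 and 5 h. % inhibition = (1 − Vt/Vc) × 100 against the vehicle group.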

MCF7 = assay: Growth inhibition of human MCF7 cells after 48 hrs by sulforhodamine B assay; details: MCF7, 48 h; method in brief: as §2
SNB-19 = assay: Growth inhibition of human SNB19 cells assessed as cell growth at 10 uM after 48 hrs by sulforhodamine B assay; details: SNB-19, 48 h, read-out: Activity
HCT-116 [4] = assay: Growth inhibition of human HCT116 cells assessed as cell growth at 10 uM after 48 hrs by sulforhodamine B assay; details: HCT-116, 48 h, read-out: Activity
[5] = Growth inhibition of human EKVX cells assessed as cell growth at 10 uM after 48 hrs by sulforhodamine B assay; details: read-out: Activity
SW-620 = assay: Growth inhibition of human SW620 cells after 48 hrs by sulforhodamine B assay; details: SW-620, 48 h; for CC50: read-out: LC50 (the source's name)
Method in brief: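 NCI 60-line panel. Cells were grown in medium with 5% fetal calf serum and 2 mM L-glutamine and preincubated 24 h in plates. Compound in DMSO was added at 10^-4 to 10^-8 M (five 10-fold levels), with continuous exposure for 48 h. Growth was read by SRB protein staining. GI50 is the concentration giving 50% reduction in net protein increase versus control cells.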

NCI-H460 = assay: Growth inhibition of human NCI-H460 cells assessed as cell growth at 10 uM after 48 hrs by sulforhodamine B assay; details: NCI-H460, 48 h, read-out: Activity
SN12C = assay: Growth inhibition of human SN12C cells after 48 hrs by sulforhodamine B assay
Method in brief: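 Part of the NCI 60-cell-line panel. Cells were grown in 1640 medium with 5% fetal calf serum and 2 mM L-glutamine, then preincubated 24 h before compound was added. Compounds in DMSO were tested at five concentrations (100, 10, 1, 0.1, 0.01 µM) with 48 h continuous exposure. Read-out was SRB protein staining; GI50 is the concentration halving the net protein increase versus control.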

A498 = assay: Growth inhibition of human A498 cells after 48 hrs by sulforhodamine B assay; details: A498, 48 h; for CC50: read-out: LC50 (the source's name); method in brief: as §2
DU-145 [6] = assay: Growth inhibition of human DU145 cells assessed as cell growth at 10 uM after 48 hrs by sulforhodamine B assay; details: DU-145, 48 h, read-out: Activity
OVCAR-5 = assay: Growth inhibition of human OVCAR5 cells assessed as cell growth at 10 uM after 48 hrs by sulforhodamine B assay; details: OVCAR-5, 48 h, read-out: Activity
SK-MEL-2 [7] = assay: Growth inhibition of human SK-MEL-2 cells assessed as cell growth at 10 uM after 48 hrs by sulforhodamine B assay; details: SK-MEL-2, 48 h, read-out: Activity
SF-295 = assay: Growth inhibition of human SF295 cells assessed as cell growth at 10 uM after 48 hrs by sulforhodamine B assay; details: SF-295, 48 h, read-out: Activity
OVCAR-3 [8] = assay: Growth inhibition of human OVCAR3 cells assessed as cell growth at 10 uM after 48 hrs by sulforhodamine B assay; details: OVCAR-3, 48 h, read-out: Activity
K562 = assay: Growth inhibition of human K562 cells assessed as cell growth at 10 uM after 48 hrs by sulforhodamine B assay; details: K562, 48 h, read-out: Activity
PC-3 [9] = assay: Growth inhibition of human PC3 cells assessed as cell growth at 10 uM after 48 hrs by sulforhodamine B assay; details: PC-3, 48 h, read-out: Activity
DU-145 [10] = assay: Growth inhibition of human DU145 cells after 48 hrs by sulforhodamine B assay; details: DU-145, 48 h; for CC50: read-out: LC50 (the source's name); method in brief: as §2
HCT-15 [11] = assay: Growth inhibition of human HCT15 cells assessed as cell growth at 10 uM after 48 hrs by sulforhodamine B assay; details: HCT-15, 48 h, read-out: Activity
[12] = Growth inhibition of human NCI-ADR-RES cells after 48 hrs by sulforhodamine B assay; method in brief: as §1
HT-29 = assay: Growth inhibition of human HT-29 cells assessed as cell growth at 10 uM after 48 hrs by sulforhodamine B assay; details: HT-29, 48 h, read-out: Activity
HCT-15 [13] = assay: Growth inhibition of human HCT15 cells after 48 hrs by sulforhodamine B assay; details: HCT-15, 48 h; method in brief: as §2
OVCAR-3 [14] = assay: Growth inhibition of human OVCAR3 cells after 48 hrs by sulforhodamine B assay; details: OVCAR-3, 48 h; method in brief: as §1
NCI-H23 = assay: Growth inhibition of human NCI-H23 cells assessed as cell growth at 10 uM after 48 hrs by sulforhodamine B assay; details: NCI-H23, 48 h, read-out: Activity

Cc1cc(O)ccc1C1=NN(c2ccc(S(C)(=O)=O)cc2)C(=O)CC1
GI50 (SK-MEL-2 [1]): 3480 nM
LC50 (SK-MEL-2 [1]): > 100 µM
TGI (SK-MEL-2 [1]): 32.8 µM
GI50 (COLO 205): 6.62 µM
TGI (COLO 205): 74.4 µM
CC50 (COLO 205): > 100 µM
GI50 (PC-3 [2]): 14.8 µM
LC50 (PC-3 [2]): > 100 µM
TGI (PC-3 [2]): > 100 µM
GI50 (HCT-116 [3]): 3780 nM
LC50 (concentration killing 50% of cells) (HCT-116 [3]): > 100 µM
TGI (HCT-116 [3]): > 100 µM
inhibition in vivo at 50 µmol/kg (Rattus norvegicus): 33.3%
GI50 (MCF7): 20.7 µM
LC50 (concentration killing 50% of cells) (MCF7): > 100 µM
TGI (MCF7): > 100 µM
growth at 10 µM (SNB-19): 78.2%
growth at 10 µM (HCT-116 [4]): 52.4%
growth at 10 µM [5]: 72.2%
GI50 (SW-620): 3.32 µM
TGI (SW-620): > 100 µM
CC50 (SW-620): > 100 µM
growth at 10 µM (NCI-H460): 73.1%
GI50 (SN12C): 7.18 µM
LC50 (SN12C): > 100 µM
TGI (SN12C): > 100 µM
GI50 (A498): 2780 nM
TGI (A498): 45.4 µM
CC50 (A498): > 100 µM
growth at 10 µM (DU-145 [6]): 92.2%
growth at 10 µM (OVCAR-5): 98%
growth at 10 µM (SK-MEL-2 [7]): 68.7%
growth at 10 µM (SF-295): 32.1%
growth at 10 µM (OVCAR-3 [8]): 65.1%
growth at 10 µM (K562): 20.6%
growth at 10 µM (PC-3 [9]): 77.9%
GI50 (DU-145 [10]): 24.7 µM
TGI (DU-145 [10]): > 100 µM
CC50 (DU-145 [10]): > 100 µM
growth at 10 µM (HCT-15 [11]): 44.9%
GI50 [12]: 3260 nM
LC50 [12]: > 100 µM
TGI [12]: > 100 µM
growth at 10 µM (HT-29): 38.9%
GI50 (HCT-15 [13]): 7.91 µM
LC50 (HCT-15 [13]): > 100 µM
TGI (HCT-15 [13]): > 100 µM
GI50 (OVCAR-3 [14]): 3410 nM
LC50 (lethal concentration, 50% net cell kill) (OVCAR-3 [14]): > 100 µM
TGI (OVCAR-3 [14]): 9.44 µM
growth at 10 µM (NCI-H23): 32.9%

CCc1ccc(C2=NN(c3ccc(S(C)(=O)=O)cc3)C(=O)CC2)cc1
GI50 (SK-MEL-2 [1]): 900 nM
LC50 (SK-MEL-2 [1]): > 100 µM
TGI (SK-MEL-2 [1]): > 100 µM
GI50 (COLO 205): 1.02 µM
TGI (COLO 205): 12.6 µM
CC50 (COLO 205): 83.8 µM
GI50 (PC-3 [2]): 2.76 µM
LC50 (PC-3 [2]): > 100 µM
TGI (PC-3 [2]): > 100 µM
GI50 (HCT-116 [3]): 730 nM
LC50 (concentration killing 50% of cells) (HCT-116 [3]): > 100 µM
TGI (HCT-116 [3]): > 100 µM
inhibition in vivo at 50 µmol/kg (Rattus norvegicus): 46.7%
GI50 (MCF7): 3.13 µM
LC50 (concentration killing 50% of cells) (MCF7): > 100 µM
TGI (MCF7): > 100 µM
growth at 10 µM (SNB-19): 51.5%
growth at 10 µM (HCT-116 [4]): 15.7%
growth at 10 µM [5]: 60.4%
GI50 (SW-620): 43.1 µM
TGI (SW-620): > 100 µM
CC50 (SW-620): > 100 µM
growth at 10 µM (NCI-H460): 10.6%
GI50 (SN12C): 4.81 µM
LC50 (SN12C): > 100 µM
TGI (SN12C): > 100 µM
GI50 (A498): 140 nM
TGI (A498): 2.3 µM
CC50 (A498): > 100 µM
growth at 10 µM (DU-145 [6]): 21.4%
growth at 10 µM (OVCAR-5): 48.7%
growth at 10 µM (SK-MEL-2 [7]): 36.9%
growth at 10 µM (SF-295): 9.24%
growth at 10 µM (OVCAR-3 [8]): -13.6%
growth at 10 µM (K562): 10.4%
growth at 10 µM (PC-3 [9]): 56.6%
GI50 (DU-145 [10]): 5.66 µM
TGI (DU-145 [10]): > 100 µM
CC50 (DU-145 [10]): > 100 µM
growth at 10 µM (HCT-15 [11]): 22.1%
GI50 [12]: 400 nM
LC50 [12]: > 100 µM
TGI [12]: 3.34 µM
growth at 10 µM (HT-29): 11.5%
GI50 (HCT-15 [13]): 1.9 µM
LC50 (HCT-15 [13]): > 100 µM
TGI (HCT-15 [13]): > 100 µM
GI50 (OVCAR-3 [14]): 930 nM
LC50 (lethal concentration, 50% net cell kill) (OVCAR-3 [14]): > 100 µM
growth at 10 µM (NCI-H23): -4.83%
